Source: ChEMBL document CHEMBL1147105, “In vitro and in vivo activities of PD 0305970 and PD 0326448, new bacterial gyrase/topoisomerase inhibitors with potent antibacterial activities versus multidrug-resistant gram-positive and fastidious organism groups” (2007)
≈ marks a conversion by molar mass, not a printed value.

Key:
Type in all cases: functional
Streptococcus pneumoniae = test: Antibacterial activity against penicillin-intermediate resistant Streptococcus pneumoniae
Outline: (§1)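 Broth microdilution MIC per CLSI guidelines, incubated at 35°C. Cation-adjusted Mueller-Hinton broth for nonfastidious organisms and staphylococci. Streptococci tested in the same broth with 3% lysed horse blood. Anaerobes tested in supplemented Brucella broth inside an anaerobe chamber (5% CO2, 5% H2, 90% N2), read after 48 h. Strains were mainly recent clinical isolates with confirmed identity.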

Streptococcus mitis = test: Antibacterial activity against Streptococcus mitis
Outline: (§2)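 Broth microdilution MIC following CLSI guidelines, in cation-adjusted Mueller-Hinton broth with 3% lysed horse blood. Plates incubated at 35°C. Clinical isolates and reference strains, with identity confirmed by standard microbiological methods.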

Proteus vulgaris = test: Antibacterial activity against Proteus vulgaris
Outline: (§3)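 Broth microdilution MIC following CLSI guidelines, in cation-adjusted Mueller-Hinton broth, incubated at 35°C. Recent clinical isolates and reference strains, with identity confirmed by automated and standard microbiological methods. Results reported as MIC range, MIC50 and MIC90.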

Staphylococcus aureus [1] = test: Antibacterial activity against oxacillin and levofloxacin-resistant Staphylococcus aureus; outline: as §1
Actinomyces sp. = test: Antibacterial activity against Actinomyces sp.
Cutibacterium acnes = test: Antibacterial activity against Propionibacterium acnes
Acinetobacter sp. = test: Antibacterial activity against Acinetobacter sp.; outline: as §3
Escherichia coli = test: Antibacterial activity against Escherichia coli; outline: as §3
Morganella morganii = test: Antibacterial activity against Morganella morganii; outline: as §3
Enterococcus faecalis = test: Antibacterial activity against Enterococcus faecalis; outline: as §1
Haemophilus influenzae [2] = test: Antibacterial activity against beta-lactamase positive Haemophilus influenzae
Outline: (§4)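 Broth microdilution MIC following CLSI guidelines, in Haemophilus test medium at 35°C.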

Prevotella sp. = test: Antibacterial activity against Prevotella sp.
Outline: (§5)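 Anaerobic broth microdilution MIC following CLSI guidelines, in supplemented Brucella broth. Run in an anaerobe chamber under 5% CO2, 5% H2 and 90% N2 at 35°C, and read after 48 h. Reported as MIC range, MIC50 and MIC90.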

Clostridioides difficile = test: Antibacterial activity against Clostridium difficile; outline: as §5
Bacteroides ovatus = test: Antibacterial activity against Bacteroides ovatus; outline: as §5
Corynebacterium sp. = test: Antibacterial activity against Corynebacterium sp.
Outline: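 Broth microdilution MIC following CLSI guidelines, in cation-adjusted Mueller-Hinton broth containing 3% lysed horse blood, incubated at 35°C. Clinical isolates with identity confirmed. Reported as MIC range, MIC50 and MIC90.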

Neisseria gonorrhoeae = test: Antibacterial activity against Neisseria gonorrhoeae
Outline: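 MIC by broth microdilution in gonococcal broth, incubated at 35°C in 5% CO2. Reported as MIC range, MIC50 and MIC90.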

Enterococcus faecium = test: Antibacterial activity against VanA-resistant Enterococcus faecium; outline: as §1
[3] = tested on: Enterococcus casseliflavus; test: Antibacterial activity against Enterococcus casseliflavus
Enterococcus gallinarum = test: Antibacterial activity against Enterococcus gallinarum
Pseudomonas aeruginosa = test: Antibacterial activity against Pseudomonas aeruginosa; outline: as §3
Haemophilus influenzae [4] = test: Antibacterial activity against beta-lactamase negative Haemophilus influenzae; outline: as §4
[5] = tested on: Fusobacterium necrophorum; test: Antibacterial activity against Fusobacterium necrophorum; outline: as §5
Staphylococcus aureus [6] = test: Antibacterial activity against oxacillin-susceptible Staphylococcus aureus
Outline: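 MIC by CLSI broth microdilution for nonfastidious organisms, in cation-adjusted Mueller-Hinton broth incubated at 35°C.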

Streptococcus salivarius = test: Antibacterial activity against Streptococcus salivarius; outline: as §2

With COc1c(N2CCNC(C)C2)c(F)cc2c(=O)c(C(=O)O)cn(C3CC3)c12 (stereo not given) [GATIFLOXACIN] the MIC50 (Streptococcus pneumoniae) was 0.25 µg/mL (≈ 0.666 µM), the MIC90 (Streptococcus pneumoniae) was 0.5 µg/mL (≈ 1.33 µM) and the MIC50 (Streptococcus mitis) was 0.5 µg/mL (≈ 1.33 µM). The MIC90 (Streptococcus mitis) was 0.5 µg/mL (≈ 1.33 µM), the MIC (Proteus vulgaris) was 0.06 µg/mL (≈ 0.16 µM) and the MIC50 (Staphylococcus aureus [1]) was 8 µg/mL (≈ 21.3 µM). It also gave an MIC90 (Staphylococcus aureus [1]) of 16 µg/mL (≈ 42.6 µM), an MIC (Actinomyces sp.) of 0.125 µg/mL (≈ 0.333 µM) and an MIC50 (Cutibacterium acnes) of 1 µg/mL (≈ 2.66 µM). For the same compound, the MIC90 (Cutibacterium acnes) was 8 µg/mL (≈ 21.3 µM), the MIC50 (Acinetobacter sp.) was 0.03 µg/mL (≈ 0.0799 µM) and the MIC90 (Acinetobacter sp.) was 16 µg/mL (≈ 42.6 µM). It also gave an MIC50 (Escherichia coli) of 0.03 µg/mL (≈ 0.0799 µM), an MIC90 (Escherichia coli) of 1 µg/mL (≈ 2.66 µM) and an MIC50 (Morganella morganii) of 0.25 µg/mL (≈ 0.666 µM). For the same compound, the MIC90 (Morganella morganii) was 32 µg/mL (≈ 85.2 µM), the MIC50 (Enterococcus faecalis) was 8 µg/mL (≈ 21.3 µM) and the MIC90 (Enterococcus faecalis) was 16 µg/mL (≈ 42.6 µM). The MIC50 (Haemophilus influenzae [2]) was 0.015 µg/mL (≈ 0.04 µM), the MIC90 (Haemophilus influenzae [2]) was 0.015 µg/mL (≈ 0.04 µM) and the MIC50 (Prevotella sp.) was 0.25 µg/mL (≈ 0.666 µM). For the same compound, the MIC90 (Prevotella sp.) was 0.5 µg/mL (≈ 1.33 µM), the MIC50 (Clostridioides difficile) was 0.5 µg/mL (≈ 1.33 µM) and the MIC90 (Clostridioides difficile) was 0.5 µg/mL (≈ 1.33 µM). The MIC50 (Bacteroides ovatus) was 4 µg/mL (≈ 10.7 µM), the MIC90 (Bacteroides ovatus) was 16 µg/mL (≈ 42.6 µM) and the MIC50 (Corynebacterium sp.) was 0.25 µg/mL (≈ 0.666 µM). The MIC90 (Corynebacterium sp.) was 32 µg/mL (≈ 85.2 µM), the MIC50 (Neisseria gonorrhoeae) was 0.004 µg/mL (≈ 0.0107 µM) and the MIC90 (Neisseria gonorrhoeae) was 0.008 µg/mL (≈ 0.0213 µM). It also gave an MIC50 (Enterococcus faecium) of 32 µg/mL (≈ 85.2 µM), an MIC90 (Enterococcus faecium) of 64 µg/mL (≈ 170 µM) and an MIC50 [3] of 0.5 µg/mL (≈ 1.33 µM). For the same compound, the MIC90 [3] was 1 µg/mL (≈ 2.66 µM), the MIC50 (Enterococcus gallinarum) was 0.5 µg/mL (≈ 1.33 µM) and the MIC90 (Enterococcus gallinarum) was 1 µg/mL (≈ 2.66 µM). For the same compound, the MIC50 (Pseudomonas aeruginosa) was 1 µg/mL (≈ 2.66 µM), the MIC90 (Pseudomonas aeruginosa) was 64 µg/mL (≈ 170 µM) and the MIC50 (Haemophilus influenzae [4]) was 0.008 µg/mL (≈ 0.0213 µM). For the same compound, the MIC90 (Haemophilus influenzae [4]) was 0.015 µg/mL (≈ 0.04 µM), the MIC [5] was 0.015 µg/mL (≈ 0.04 µM) and the MIC50 (Staphylococcus aureus [6]) was 0.125 µg/mL (≈ 0.333 µM). For the same compound, the MIC90 (Staphylococcus aureus [6]) was 0.125 µg/mL (≈ 0.333 µM), the MIC50 (Streptococcus salivarius) was 0.5 µg/mL (≈ 1.33 µM) and the MIC90 (Streptococcus salivarius) was 0.5 µg/mL (≈ 1.33 µM).
